# Measurements reported in ChEMBL document CHEMBL4371017, “Discovery and optimization of pyrazole amides as antagonists of CCR1” (Bioorg Med Chem Lett, 2019).
# Biological target: T1, C-C chemokine receptor type 1 (Homo sapiens, UniProt P32246)
# T1 sequence (P32246 whole entry): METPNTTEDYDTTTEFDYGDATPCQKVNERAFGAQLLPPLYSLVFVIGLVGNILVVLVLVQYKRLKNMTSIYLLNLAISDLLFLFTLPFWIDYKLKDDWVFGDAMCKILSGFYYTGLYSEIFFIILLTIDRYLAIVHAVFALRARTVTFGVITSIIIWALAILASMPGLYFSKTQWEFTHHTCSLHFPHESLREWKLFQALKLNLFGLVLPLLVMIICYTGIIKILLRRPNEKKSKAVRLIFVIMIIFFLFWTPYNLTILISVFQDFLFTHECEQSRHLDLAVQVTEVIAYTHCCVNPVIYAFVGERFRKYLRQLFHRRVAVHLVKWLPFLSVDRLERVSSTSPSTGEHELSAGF
# Assay: Antagonist activity at recombinant CCR1 (unknown origin) expressed in non-adherent cells co-expressing Galpha16 assessed as inhibition of MIP-1 alpha-induced calcium flux by Fluo-4 NW or Calcium 4 dye based FLIPR TETRA assay
# Format: functional, cell-based
# Settings: not given
# How it was run: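 The cells stably co-express CCR1 and Gα16 and were loaded with dye for 1 h at room temperature with probenecid (Method A: Fluo-4 NW; Method B: Calcium 4), then plated at 20,000 cells/well. Compounds were tested at 10 doses from a 3,000 nM top (A 3-fold steps, B 4-fold), in 1% DMSO and HBSS/20 mM HEPES pH 7.4. Preincubation was 1 h at room temperature in the dark (A) or 30 min at 37°C then 30 min at room temperature (B). MIP-1α was added at EC80 and the calcium flux recorded.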
row,SMILES,IC50 [nM]
1,Cc1c(C(=O)NCc2cccc(C(F)(F)F)c2)cnn1-c1ccc(Cl)c(Cl)c1,500
2,Cc1cc(C(=O)NCc2cccc(C(F)(F)F)c2)c(C)n1-c1ccc(Cl)cc1,350
3,Cn1c(C(=O)NCc2cccc(C(F)(F)F)c2)cnc1-c1ccc(Cl)cc1,> 3000
4,CCC[C@H](NC(=O)c1cnn(-c2ccc(Cl)cc2)c1C)c1cccc(C(F)(F)F)c1F,10
5,Cc1nc(-c2ccc(Cl)cc2)sc1C(=O)NCc1cccc(C(F)(F)F)c1,> 3000
6,O=C(NCc1cccc(C(F)(F)F)c1)c1cnn(-c2ccc(Cl)cc2)c1C(F)(F)F,> 3000
7,CC(C)[C@@H](NC(=O)NCC(C)(C)O)C(=O)N1CC[C@](O)(c2ccc(Cl)cc2)C(C)(C)C1 [BMS-817399],3
8,Cc1c(C(=O)NCc2cccc(C(F)(F)F)c2)cnn1-c1ccccc1,> 3000
9,Cc1c(C(=O)NCc2cccc(C(F)(F)F)c2)cnn1-c1ccccc1Cl,> 3000
10,Cc1c(C(=O)NCc2cccc(C(F)(F)F)c2)cnn1Cc1ccccc1,> 3000
11,Cc1c(C(=O)NCc2cccc(C(F)(F)F)c2)nnn1-c1ccc(Cl)cc1,2400
12,Cc1nc(C(=O)NCc2cccc(C(F)(F)F)c2)nn1-c1ccc(Cl)cc1,> 3000
13,Cc1nn(-c2ccc(Cl)c(Cl)c2)c(C)c1C(=O)NCc1cccc(C(F)(F)F)c1,> 3000
14,Cc1c(C(=O)NCc2cccc(C(F)(F)F)c2)cnn1-c1cccc(C(F)(F)F)c1,> 3000
15,Cc1c(C(=O)NCc2cccc(C(F)(F)F)c2)cnn1-c1cccc(Cl)c1,> 3000
16,O=C(NCc1cccc(C(F)(F)F)c1)c1cnn(-c2ccc(Cl)c(Cl)c2)c1,> 3000
17,COc1cc(N2CCN(C(=O)Cn3nc(-c4ncc[nH]4)c4cccnc43)CC2)ccc1Cl [CCX354],2
18,Cc1cccc(-n2ncc(C(=O)NCc3cccc(C(F)(F)F)c3)c2C)c1,> 3000
19,CC[C@H](NC(=O)c1cnn(-c2ccc(Cl)cc2)c1C)c1cccc(C(F)(F)F)c1F,13
20,CCCC(NC(=O)c1cnn(-c2ccc(Cl)cc2)c1C)c1ccc(S(C)(=O)=O)nc1 (stereo not drawn),47
21,Cc1c(C(=O)N[C@@H](C)c2cccc(C(F)(F)F)c2F)cnn1-c1ccc(Cl)cc1,28
22,Cn1cc(C(=O)NCc2cccc(C(F)(F)F)c2)nc1-c1ccc(Cl)cc1,> 3000
23,Cc1c(C(=O)NCc2cccc(C(F)(F)F)c2)cnn1-c1ccc([N+](=O)[O-])cc1,960
24,Cc1c(C(=O)NCc2ccc(S(C)(=O)=O)nc2)cnn1-c1ccc(Cl)c(Cl)c1,> 3000
25,CC(C)(O)c1ccc2c(c1)/C(=C\CCN1CC[C@](O)(c3ccc(Cl)cc3)C(C)(C)C1)c1cccnc1CO2,0.8
26,Cc1cc(-c2ccc(Cl)cc2)sc1C(=O)NCc1cccc(C(F)(F)F)c1,1900

# More lines, now with the values ahead:
row,IC50 [nM],SMILES
1,> 3000,COCc1c(C(=O)NCc2cccc(C(F)(F)F)c2)cnn1-c1ccc(Cl)cc1
2,1700,Cc1c(C(=O)NCc2ccc(S(C)(=O)=O)cc2)cnn1-c1ccc(Cl)cc1
3,> 3000,CN(C)c1c(C(=O)NCc2cccc(C(F)(F)F)c2)cnn1-c1ccc(Cl)cc1
4,> 3000,Cc1c(C(=O)NCc2ccncc2)cnn1-c1ccc(Cl)cc1
5,420,CNS(=O)(=O)c1ccc(CNC(=O)c2cnn(-c3ccc(Cl)cc3)c2C)cc1
6,> 3000,Cc1c(C(=O)NCc2ccccc2S(C)(=O)=O)cnn1-c1ccc(Cl)cc1
7,1200,O=C(NCc1cccc(C(F)(F)F)c1)c1cnn(-c2ccc(Cl)cc2)c1CO
8,790,Cc1c(C(=O)NCc2cccc(C(F)(F)F)c2)cnn1-c1ccc(F)cc1
9,2100,Cc1c(C(=O)NCc2cccc(S(C)(=O)=O)c2)cnn1-c1ccc(Cl)cc1
10,> 3000,Nc1c(C(=O)NCc2cccc(C(F)(F)F)c2)cnn1-c1ccc(Cl)cc1
11,> 3000,Cc1c(C(=O)NCc2cccnc2)cnn1-c1ccc(Cl)cc1
12,600,Cc1c(C(=O)NCc2cccc(C(F)(F)F)c2)cnn1-c1ccc(Cl)cc1
13,> 3000,Cc1c(C(=O)NCc2ccccn2)cnn1-c1ccc(Cl)cc1
14,> 3000,Cc1c(C(=O)NCc2cccc(C(N)=O)c2)cnn1-c1ccc(Cl)cc1
15,> 3000,Cc1c(C(=O)NCc2cccc(N)c2)cnn1-c1ccc(Cl)cc1
16,> 3000,Cc1c(C(=O)NCc2cccc(O)c2)cnn1-c1ccc(Cl)cc1

# System: not listed separately
# Assay: Aqueous solubility of the compound
# Format: physicochemical
# Settings: water
row,solubility [µg/mL],SMILES
1,< 1,Cc1c(C(=O)NCc2cccc(C(F)(F)F)c2)cnn1-c1ccc(Cl)c(Cl)c1
